Data as given in ChEMBL document CHEMBL1149089, “Evaluation of potent and selective small-molecule antagonists for the CXCR2 chemokine receptor” (J Med Chem, 2004).

Tests used:
[1] = target: T1, C-X-C chemokine receptor type 1 (Homo sapiens, UniProt P25024); experiment: Inhibition of binding of IL-8 to membranes of cloned CXC chemokine receptor 1 expressed in CHO Cells using [125I]IL-8 radioligand
T1 sequence (P25024 whole entry): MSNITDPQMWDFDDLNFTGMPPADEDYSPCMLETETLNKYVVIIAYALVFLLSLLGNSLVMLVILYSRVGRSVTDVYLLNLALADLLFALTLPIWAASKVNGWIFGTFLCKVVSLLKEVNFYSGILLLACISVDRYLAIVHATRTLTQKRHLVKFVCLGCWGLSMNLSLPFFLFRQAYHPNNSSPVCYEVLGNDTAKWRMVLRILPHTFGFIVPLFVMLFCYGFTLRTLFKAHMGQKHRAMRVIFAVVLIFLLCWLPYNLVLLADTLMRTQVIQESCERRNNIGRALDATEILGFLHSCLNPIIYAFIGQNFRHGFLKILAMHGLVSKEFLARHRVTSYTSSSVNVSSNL
Procedure, shortened: (§1)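 Membranes from CHO cells stably expressing CXCR1 or CXCR2; competition against radiolabeled human recombinant [125I]IL-8; IC50 given as mean ± SEM of three individual experiments.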

[2] = target: T2, C-X-C chemokine receptor type 2 (Homo sapiens, UniProt P25025); experiment: Inhibition of binding of IL-8 to membranes of cloned CXC chemokine receptor 2 expressed in CHO Cells using [125I]IL-8 radioligand; procedure, shortened: as §1
T2 sequence (P25025 whole entry): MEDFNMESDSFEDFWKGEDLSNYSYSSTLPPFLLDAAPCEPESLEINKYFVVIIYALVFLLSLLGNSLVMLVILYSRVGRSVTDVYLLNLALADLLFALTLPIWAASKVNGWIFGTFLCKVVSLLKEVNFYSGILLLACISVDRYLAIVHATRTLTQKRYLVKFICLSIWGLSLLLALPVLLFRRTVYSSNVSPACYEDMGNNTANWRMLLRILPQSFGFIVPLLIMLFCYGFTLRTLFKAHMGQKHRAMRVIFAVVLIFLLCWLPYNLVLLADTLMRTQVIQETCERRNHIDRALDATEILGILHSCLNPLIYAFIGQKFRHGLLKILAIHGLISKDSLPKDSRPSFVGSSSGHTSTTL

[3] = species on record: Homo sapiens; experiment: Compound was evaluated for GROalpha-mediated calcium mobilization in human polymorphonuclear neutrophils(PMNs); format: functional
Procedure, shortened: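 Human neutrophils stimulated with GROα, the CXCR2-selective ligand; calcium mobilization measured; mean ± SEM of at least three separate determinations.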

[4] = test system: Oryctolagus cuniculus; experiment: Compound was evaluated for inhibition of topical model of delayed type hypersensitivity (DTH) at a dose of 500 ug in rabbits; format: functional
Procedure, shortened: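 Rabbits sensitized by complete Freund's adjuvant injection in the nape of the neck, then challenged intradermally 5 weeks later with tuberculin (10 units PPD). At 5 min post-challenge, compound in methanol (50 µL) or methanol vehicle was applied topically to PPD sites and reapplied 4 h later. Skin-fold thickness at the challenge site was read 48 h after PPD; % inhibition reported.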

[5] = test system: Oryctolagus cuniculus; experiment: Compound was evaluated for inhibition of topical model of delayed type hypersensitivity (DTH) at a dose of 1000 ug in rabbits; format: functional
Procedure, shortened: (§2)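 Rabbits sensitized by complete Freund's adjuvant injected in the nape of the neck; challenged intradermally 5 weeks later with tuberculin (10 units PPD). Compound in methanol (50 µL) or methanol vehicle applied topically to PPD sites 5 min after challenge and reapplied 4 h later. Skin-fold thickness at challenge site measured 48 h after challenge; % inhibition versus vehicle.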

[6] = test system: Oryctolagus cuniculus; experiment: Compound was evaluated for inhibition of topical model of delayed type hypersensitivity (DTH) at a dose of 62.5 ug in rabbits; format: functional; procedure, shortened: as §2

Row | IC50 [1] [µM] | IC50 [2] [µM] | IC50 [3] [µM] | Compound | Inhibition [4] [%] | Inhibition [5] [%] | Inhibition [6] [%]
1 | 46.2 | 10.9 | 13.8 | O=C(Nc1ccccc1)Nc1cc([N+](=O)[O-])ccc1O |  |  | 
2 | 33.2 | 0.86 | 0.511 | O=C(Nc1ccccc1)Nc1cccc([N+](=O)[O-])c1O |  |  | 
3 | 18.2 | 0.32 | 0.339 | O=C(Nc1ccccc1)Nc1ccc([N+](=O)[O-])cc1O |  |  | 
4 | 21 | 0.2 | 0.12 | N#Cc1ccc(NC(=O)Nc2ccccc2)c(O)c1 |  | 21 | 
5 | 15.1 | 0.025 | 0.053 | N#Cc1ccc(NC(=O)Nc2ccccc2Br)c(O)c1 | 31 |  | 
6 | 11.1 | 0.057 | 0.0075 | N#Cc1c(Cl)ccc(NC(=O)Nc2ccccc2Br)c1O |  |  | 3

Row | Compound | IC50 [1] [µM] | IC50 [2] [µM] | IC50 [3] [µM] | Inhibition [4] [%] | Inhibition [5] [%] | Inhibition [6] [%]
7 | N#Cc1ccc(NC(=O)Nc2ccccc2Br)c(O)c1Cl | 4.2 | 0.022 | 0.0026 |  |  | 
8 | N#Cc1ccc(NC(=O)Nc2ccccc2Br)c(O)c1Br | 2.6 | 0.006 | 0.00079 | 33 |  | 
